According to ChEMBL document CHEMBL4368925, “Design, synthesis, and screening of novel ursolic acid derivatives as potential anti-cancer agents that target the HIF-1α pathway” (Bioorg Med Chem Lett, 2019):
Calls of active or inactive are those of the source. The calls are words filed in the database; no cut-off is given here.

How the values were obtained:
[1] = molecular target: Hypoxia-inducible factor 1-alpha (Homo sapiens) (UniProt Q16665); assay: Inhibition of HIF1alpha protein level in human Hep3B cells after 12 hrs in normoxic condition by Western blot analysis; assay type: cell-based
Hypoxia-inducible factor 1-alpha (Homo sapiens), sequence (Q16665 whole entry, looked up): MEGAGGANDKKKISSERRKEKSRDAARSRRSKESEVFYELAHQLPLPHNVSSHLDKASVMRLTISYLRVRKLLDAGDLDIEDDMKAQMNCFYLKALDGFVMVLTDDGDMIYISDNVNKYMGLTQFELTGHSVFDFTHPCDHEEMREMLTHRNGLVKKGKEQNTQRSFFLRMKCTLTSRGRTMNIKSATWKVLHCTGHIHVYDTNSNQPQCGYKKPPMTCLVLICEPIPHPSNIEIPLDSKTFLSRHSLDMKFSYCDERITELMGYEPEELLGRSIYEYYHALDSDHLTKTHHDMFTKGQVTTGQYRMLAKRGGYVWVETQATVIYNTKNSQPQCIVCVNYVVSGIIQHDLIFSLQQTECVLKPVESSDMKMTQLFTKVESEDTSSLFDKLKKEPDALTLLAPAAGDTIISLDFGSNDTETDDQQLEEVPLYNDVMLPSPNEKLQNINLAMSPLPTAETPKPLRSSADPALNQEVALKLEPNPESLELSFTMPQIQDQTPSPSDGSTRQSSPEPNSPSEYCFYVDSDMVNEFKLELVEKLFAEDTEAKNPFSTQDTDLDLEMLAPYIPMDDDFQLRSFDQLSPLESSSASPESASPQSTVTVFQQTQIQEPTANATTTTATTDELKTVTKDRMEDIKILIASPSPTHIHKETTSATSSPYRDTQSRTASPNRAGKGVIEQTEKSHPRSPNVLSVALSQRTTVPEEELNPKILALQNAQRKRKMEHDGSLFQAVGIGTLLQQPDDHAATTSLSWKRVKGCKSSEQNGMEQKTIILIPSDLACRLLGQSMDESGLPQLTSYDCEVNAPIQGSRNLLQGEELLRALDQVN
Outline: (§1)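 HCT116, A549, Hep3B and HeLa cells incubated 12 h under normoxia or hypoxia with or without indicated compound concentrations; nuclear extracts probed for HIF-1α by Western blot, blot reprobed for topoisomerase-I as loading control.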

[2] = test system: Hep 3B2; assay: Cytotoxicity against human Hep3B cells assessed as reduction in cell viability after 24 hrs in normoxic condition by MTT assay; assay type: cell-based
Outline: (§2)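 Hep3B viability by MTT assay after 24 h compound treatment under normoxia; table values are means, n=3.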

[3] = test system: Hep 3B2; assay: Antiproliferative activity against human Hep3B cells assessed as reduction in EdU incorporation at 10 uM after 12 hrs in hypoxic condition by DAPI staining based inverted fluorescence microscopic method; assay type: functional, cell-based
Outline: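 Hep3B cells incubated 12 h with or without compound at 10 μM; EdU-labelled replicating cells examined by fluorescence microscopy, DNA counterstained with DAPI; percentage of EdU-positive cells compared with vehicle-treated cells.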

[4] = molecular target: Hypoxia-inducible factor 1-alpha (Homo sapiens) (UniProt Q16665); assay: Inhibition of HIF1alpha protein level in human HCT116 cells after 12 hrs in normoxic condition by Western blot analysis; assay type: cell-based; outline: as §1
[5] = molecular target: Hypoxia-inducible factor 1-alpha (Homo sapiens) (UniProt Q16665); assay: Inhibition of HIF1alpha protein level in human HeLa cells after 12 hrs in hypoxic condition by Western blot analysis; assay type: cell-based; outline: as §1
[6] = test system: Hep 3B2; assay: Downregulation of HIF1alpha mRNA expression in human Hep3B cells up to 10 uM after 12 hrs in normoxic condition by RT-PCR analysis; assay type: functional, cell-based
Outline: (§3)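 Hep3B cells held under normoxia or hypoxia for 12 h with or without indicated compound concentrations; RNA isolated, reverse-transcribed and analysed by RT-PCR for HIF-1α and VEGF, GAPDH as loading control; mean ± SD of three independent experiments.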

[7] = molecular target: Hypoxia-inducible factor 1-alpha (Homo sapiens) (UniProt Q16665); assay: Inhibition of HIF1alpha protein level in human A549 cells after 12 hrs in hypoxic condition by Western blot analysis; assay type: cell-based; outline: as §1
[8] = test system: HeLa; assay: Effect on TOP1 protein level in human HeLa cells after 12 hrs in hypoxic condition by Western blot analysis; assay type: functional, cell-based; outline: as §1
[9] = molecular target: Hypoxia-inducible factor 1-alpha (Homo sapiens) (UniProt Q16665); assay: Inhibition of HIF1alpha protein level in human Hep3B cells at 10 uM after 12 hrs in hypoxic condition by DAPI-staining based confocal laser scanning microscopic analysis; assay type: cell-based
Outline: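 Hep3B cells given 10 μM compound for 12 h under hypoxia, fixed, stained with anti-HIF-1α (1:100) and Alexa Fluor 488 goat anti-mouse IgG, nuclei counterstained with DAPI; imaged by fluorescence microscopy with 40× objective.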

[10] = test system: HCT-116; assay: Effect on TOP1 protein level in human HCT116 cells after 12 hrs in hypoxic condition by Western blot analysis; assay type: functional, cell-based; outline: as §1
[11] = molecular target: T1, 26S proteasome (Homo sapiens) (UniProt Q99460+P49721+P20618+P28074+P28062+P28065+P28072+O00487+P25786+P25787+P25788+P25789+P28066+P60900+O14818+Q8TAA3+P40306+A5LHX3+P49720+P28070+Q99436+Q16186+P35998+P62191+P43686+P62333+P17980+P62195+Q13200+O43242+O00232+O00231+Q15008+P51665+Q9UNM6+P55036+P48556+P60896); assay: Inhibition of 26S proteosome in human Hep3B cells grown under in normoxic condition for 4 hrs assessed as downregulation of HIF1alpha level at 10 uM added together with cycloheximide and measured after up 45 mins post dose by Western blot analysis; assay type: cell-based
Outline: (§4)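 Hep3B cells kept under normoxia or hypoxia for 4 h, then cycloheximide (10 μM) and compound (10 μM) added to the medium; HIF-1α level detected by Western blot at 0, 15, 30 or 45 min after cycloheximide.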

[12] = test system: Hep 3B2; assay: Anticlonogenic activity against human Hep3B cells after 10 days by crystal violet staining based assay; assay type: functional, cell-based
Outline: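 Hep3B cells exposed to compound at 0, 1, 3 and 10 μM for 12 h, then medium replaced with fresh medium and cells grown 10 d; colony formation imaged.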

[13] = test system: Hep 3B2; assay: Effect on TOP1 protein level in human Hep3B cells after 12 hrs in hypoxic condition by Western blot analysis; assay type: functional, cell-based; outline: as §1
[14] = molecular target: Hypoxia-inducible factor 1-alpha (Homo sapiens) (UniProt Q16665); assay: Inhibition of HIF1alpha in human Hep3B cells at 10 uM preincubated with 26S proteosome inhibitor MG132 followed by compound addition and measured after 12 hrs in hypoxic condition by Western blot analysis; assay type: cell-based
Outline: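 Proteasome inhibitor MG-132 (10 μM) added to Hep3B cells 30 min before compound (10 μM), then hypoxia for 12 h; nuclear HIF-1α detected by Western blot.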

[15] = test system: A549; assay: Effect on TOP1 protein level in human A549 cells after 12 hrs in hypoxic condition by Western blot analysis; assay type: functional, cell-based; outline: as §1
[16] = molecular target: Hypoxia-inducible factor 1-alpha (Homo sapiens) (UniProt Q16665); assay: Inhibition of HIF1alpha protein level in human Hep3B cells after 12 hrs in hypoxic condition by Western blot analysis; assay type: cell-based; outline: as §1
[17] = molecular target: Hypoxia-inducible factor 1-alpha (Homo sapiens) (UniProt Q16665); assay: Inhibition of HIFalpha in human Hep3B cells assessed as downregulation of VEGF mRNA expression up to 10 uM after 12 hrs in hypoxic condition by RT-PCR analysis; assay type: cell-based; outline: as §3
[18] = test system: Hep 3B2; assay: Downregulation of HIF1alpha mRNA expression in human Hep3B cells up to 10 uM after 12 hrs in hypoxic condition by RT-PCR analysis; assay type: functional, cell-based; outline: as §3
[19] = molecular target: Hypoxia-inducible factor 1-alpha (Homo sapiens) (UniProt Q16665); assay: Inhibition of HIF1alpha protein level in human A549 cells after 12 hrs in normoxic condition by Western blot analysis; assay type: cell-based; outline: as §1
[20] = molecular target: Hypoxia-inducible factor 1-alpha (Homo sapiens) (UniProt Q16665); assay: Inhibition of HIF1alpha protein level in human HeLa cells after 12 hrs in normoxic condition by Western blot analysis; assay type: cell-based; outline: as §1
[21] = molecular target: Hypoxia-inducible factor 1-alpha (Homo sapiens) (UniProt Q16665); assay: Inhibition of HIF1alpha protein level in human HCT116 cells after 12 hrs in hypoxic condition by Western blot analysis; assay type: cell-based; outline: as §1
[22] = test system: Hep 3B2; assay: Cytotoxicity against human Hep3B cells assessed as reduction in cell viability up to 30 uM after 24 hrs in normoxic condition by MTT assay; assay type: cell-based; conditions: hep 3b2, 24 h; outline: as §2
[23] = molecular target: T1, 26S proteasome (Homo sapiens); assay: Inhibition of 26S proteosome in human Hep3B cells grown under in hypoxic condition for 4 hrs assessed as downregulation of HIF1alpha level at 10 uM added together with cycloheximide and measured after up 45 mins post dose by Western blot analysis; assay type: cell-based; outline: as §4
[24] = molecular target: Hypoxia-inducible factor 1-alpha (Homo sapiens) (UniProt Q16665); assay: Inhibition of HIF1alpha transcriptional activity in human Hep3B cells after 24 hrs in hypoxic condition by HRE-dual luciferase reporter gene assay; assay type: cell-based
Outline: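 Hep3B cells transiently co-transfected with pGL3-HRE-luciferase and pRL-CMV, after 24 h incubated under hypoxia with or without compound; luciferase activity measured after 24 h, ursolic acid as positive control; mean ± SD of three independent experiments.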

inhibition [1]: inactive | inhibition [4]: inactive | inhibition [5]: Dose-dependent effect | inhibition [7]: Dose-dependent effect | inhibition [9]: Active | inhibition [11]: inactive | inhibition [14]: Active | inhibition [16]: Dose-dependent effect | inhibition [17]: Active | inhibition [19]: inactive | inhibition [20]: inactive | inhibition [21]: Dose-dependent effect | inhibition [23]: inactive | inhibition [24]: Dose-dependent effect
Structure (SMILES): C[C@H]1[C@H](C)CC[C@]2(C(=O)O)CC[C@]3(C)C(=CC[C@@H]4[C@@]5(C)CC(=C\c6ccc(Cl)cc6)/C(=N\NC(=N)N)C(C)(C)[C@@H]5CC[C@]43C)[C@H]12
IC50 [2]: > 100 µM | Activity [3]: Active | Activity [6]: inactive | Activity [8]: inactive | Activity [10]: inactive | Activity [12]: Dose-dependent effect | Activity [13]: inactive | Activity [15]: inactive | Activity [18]: inactive | Activity [22]: Non-Toxic
